Reference: ChEMBL document CHEMBL1122599, “Antiinflammatory activity of 5,6-diaryl-2,3-dihydroimidazo[2,1-b]thiazoles. Isomeric 4-pyridyl and 4-substituted phenyl derivatives” (1984)

Assays:
Rattus norvegicus [1] = assay: Adjuvant arthritic activity in rat uninjected leg on day 16 tested at 50 mg/kg perorally; format: functional; conditions: 384 h, route oral
Method in brief: (§1)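 Rats received oral doses daily from the day of adjuvant injection for 17 days, skipping days 4, 5, 11 and 12. Leg volumes were compared with those of an arthritic vehicle-control group. Significance was judged by Student's t test.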

Mus musculus [2] = assay: Cutaneous oxazolone induced contact sensitivity in mouse and percent stimulation in right hind paw was determined at a dose 25 mg/kg perorally; conditions: route oral
Rattus norvegicus [3] = assay: Adjuvant arthritic activity in rat injected leg on day 16 tested at 50 mg/kg perorally; format: functional; conditions: 384 h, route oral; method in brief: as §1
Rattus norvegicus [4] = assay: Adjuvant arthritic activity in rat injected leg on day 3 tested at 50 mg/kg perorally; format: functional; conditions: 72 h, route oral; method in brief: as §1
Rattus norvegicus [5] = assay: Adjuvant arthritic activity in rat injected leg on day 3 tested at 50 mg/kg perorally.; format: functional; conditions: 72 h, route oral; method in brief: as §1
Rattus norvegicus [6] = assay: Adjuvant arthritic activity in rat uninjected leg on day 16 tested at 50 mg/kg perorally.; format: functional; conditions: 384 h, route oral; method in brief: as §1
Mus musculus [7] = assay: Cutaneous oxazolone induced contact sensitivity in mouse and percent stimulation in right hind paw was determined at a dose 25 mg/kg perorally.; conditions: route oral
Rattus norvegicus [8] = assay: Adjuvant arthritic activity in rat injected leg on day 16 tested at 50 mg/kg perorally.; format: functional; conditions: 384 h, route oral; method in brief: as §1
Rattus norvegicus [9] = assay: Adjuvant arthritic activity in rat uninjected leg on day 16 tested at 20 mg/kg perorally.; format: functional; conditions: 384 h, route oral; method in brief: as §1
Mus musculus [10] = assay: Cutaneous oxazolone induced contact sensitivity in mouse and percent stimulation in right hind paw was determined at a dose 20 mg/kg perorally; conditions: route oral
Rattus norvegicus [11] = assay: Adjuvant arthritic activity in rat injected leg on day 16 tested at 20 mg/kg perorally.; format: functional; conditions: 384 h, route oral; method in brief: as §1

SMILES | inhibition in vivo at 50 mg/kg (Rattus norvegicus [1]) [%] | Stimulation (Mus musculus [2]) [%] | inhibition in vivo at 50 mg/kg (Rattus norvegicus [3]) [%] | inhibition in vivo at 50 mg/kg (Rattus norvegicus [4]) [%] | inhibition in vivo at 50 mg/kg (Rattus norvegicus [5]) [%] | inhibition in vivo at 50 mg/kg (Rattus norvegicus [6]) [%] | Stimulation (Mus musculus [7]) [%] | inhibition in vivo at 50 mg/kg (Rattus norvegicus [8]) [%] | inhibition in vivo at 20 mg/kg (Rattus norvegicus [9]) [%] | Stimulation (Mus musculus [10]) [%] | inhibition in vivo at 20 mg/kg (Rattus norvegicus [11]) [%]
CSc1ccc(-c2nc3n(c2-c2ccncc2)CCS3)cc1 | 16 | 19 | 12 | 16 |  |  |  |  |  |  | 
c1cc(-c2nc3n(c2-c2ccncc2)CCS3)ccn1 | -3 |  | 7 |  | -4 |  |  |  |  |  | 
Fc1ccc(-c2c(-c3ccncc3)nc3n2CCS3)cc1 | -9 | 15 | 4 | -2 |  |  |  |  |  |  | 
COc1ccc(-c2nc3n(c2-c2ccc(OC)cc2)CCS3)cc1 |  |  |  |  | 25 | 29 | 194 | 36 |  |  | 
Fc1ccc(-c2nc3n(c2-c2ccncc2)CCS3)cc1 |  |  |  | 27 |  | 44 | 69 | 38 |  |  | 
CSc1ccc(-c2c(-c3ccncc3)nc3n2CCS3)cc1 |  | 19 | 8 | 7 |  | -18 |  |  |  |  | 
COc1ccc(-c2c(-c3ccncc3)nc3n2CCS3)cc1 |  | 42 | 1 | 0 |  | -37 |  |  |  |  | 
COc1ccc(-c2nc3n(c2-c2ccncc2)CCS3)cc1 | 21 | 59 | 20 | 15 |  |  |  |  |  |  | 
c1ccc([C@H]2CN3CCSC3=N2)cc1 [LEVAMISOLE] | 1 | 230 | -2 | 0 |  |  |  |  |  |  | 
C[C@]12C=CC(=O)C=C1CC[C@@H]1[C@@H]2[C@@H](O)C[C@@]2(C)[C@H]1CC[C@]2(O)C(=O)CO [PREDNISOLONE] |  |  |  | 28 |  |  |  |  | 54 | -12 | 42
